Test results: ChEMBL document CHEMBL3779815, “Synthesis of newer 1,2,3-triazole linked chalcone and flavone hybrid compounds and evaluation of their antimicrobial and cytotoxic activities” (Eur J Med Chem, 2016)
Converted amounts (≈) assume the structure as drawn.

What was measured:
Staphylococcus aureus = assay: Antibacterial activity against Staphylococcus aureus […] after 18 to 24 hrs by micro-dilution method; assay type: functional
Enterococcus faecalis = assay: Antibacterial activity against Enterococcus faecalis ATCC 29212 after 18 to 24 hrs by micro-dilution assay; assay type: functional
Escherichia coli = assay: Antibacterial activity against Escherichia coli ATCC 35218 after 18 to 24 hrs by micro-dilution method; assay type: functional
Pseudomonas aeruginosa = assay: Antibacterial activity against Pseudomonas aeruginosa […] after 18 to 24 hrs by micro-dilution method; assay type: functional
Shigella boydii = assay: Antibacterial activity against Shigella boydii clinical isolate after 18 to 24 hrs by micro-dilution method; assay type: functional
Klebsiella pneumoniae = assay: Antibacterial activity against Klebsiella pneumoniae ATCC 27736 after 18 to 24 hrs by micro-dilution method; assay type: functional
Candida albicans [1] = assay: Antifungal activity against Candida albicans ATCC 90028 after 18 to 24 hrs by micro-dilution method; assay type: functional
How it was run: (§1)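 Microdilution MIC run as the antibacterial protocol but on Sabouraud dextrose […] pH 7.3±0.2; compounds 100 to 0.78 μg/mL in twofold steps; saline-prepared inocula 1-2 × 10⁷ cfu/mL, 0.01 mL added; 37 °C aerobic, 18-24 h; MIC read as lowest concentration without visible growth or turbidity; fluconazole reference.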

Candida albicans [2] = assay: Antifungal activity against Candida albicans clinical isolate after 18 to 24 hrs by micro-dilution method; assay type: functional; how it was run: as §1
Candida tropicalis = assay: Antifungal activity against Candida tropicalis ATCC 750 after 18 to 24 hrs by micro-dilution method; assay type: functional; how it was run: as §1
Candida parapsilosis = assay: Antifungal activity against Candida parapsilosis ATCC 22019 after 18 to 24 hrs by micro-dilution method; assay type: functional; details: Lodderomyces parapsilosis; how it was run: as §1
Cryptococcus neoformans = assay: Antifungal activity against Cryptococcus neoformans clinical isolate after 18 to 24 hrs by micro-dilution method; assay type: functional; how it was run: as §1
Arthrodermataceae = assay: Antifungal activity against Dermatophyte clinical isolate after 18 to 24 hrs by micro-dilution method; assay type: functional; how it was run: as §1
Aspergillus niger = assay: Antifungal activity against Aspergillus niger clinical isolate after 18 to 24 hrs by micro-dilution method; assay type: functional; how it was run: as §1
Aspergillus fumigatus = assay: Antifungal activity against Aspergillus fumigatus clinical isolate after 18 to 24 hrs by micro-dilution method; assay type: functional; how it was run: as §1
Plasmodium falciparum = assay: Antimalarial activity against erythrocytic stage of chloroquine sensitive Plasmodium falciparum 3D7 assessed as inhibition of parasitemia after 48 hrs by Giemsa staining based microscopic analysis; assay type: functional, organism-based; details: 3D7, 48 h
How it was run: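 Asynchronous culture on human O⁺ erythrocytes, 1-1.5% parasitemia, 4% hematocrit, RPMI-1640 with HEPES, NaHCO₃, glutamine, gentamycin, Albumax II; drug 0.10-100 μg/mL, 48 h, 37 °C, medium changed at 24 h; triplicate wells; Giemsa thin smears, about 4,000 erythrocytes counted at 1,000X; % parasitemia inhibition versus control gives IC50.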

[3] = Cytotoxicity against human HuH7 cells after 72 hrs by MTT assay; assay type: cell-based, Huh-7
How it was run: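 Huh-7 cells, 4 × 10³/well in DMEM with 10% FBS and penicillin-streptomycin-glutamine; eight 2-fold dilutions 100-0.78 μg/mL, 72 h; MTT added 2-4 h, then isopropanol/Triton X-100/HCl solubilization 2 h dark, RT; absorbance 570 nm; CC50 as mean of at least two experiments in duplicate.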

MIC (Staphylococcus aureus)	MIC (Enterococcus faecalis)	MIC (Escherichia coli)	MIC (Pseudomonas aeruginosa)	MIC (Shigella boydii)	MIC (Klebsiella pneumoniae)	MIC (Candida albicans [1])	MIC (Candida albicans [2])	MIC (Candida tropicalis)	MIC (Candida parapsilosis)	MIC (Cryptococcus neoformans)	MIC (Arthrodermataceae)	MIC (Aspergillus niger)	MIC (Aspergillus fumigatus)	IC50 (Plasmodium falciparum)	SMILES	CC50 at 72 h [3]
> 100 µg/mL	> 100 µg/mL	100 µg/mL (≈ 136 µM)	100 µg/mL (≈ 136 µM)	> 100 µg/mL	> 100 µg/mL	> 100 µg/mL	> 100 µg/mL	100 µg/mL (≈ 136 µM)	> 100 µg/mL	> 100 µg/mL	> 100 µg/mL	100 µg/mL (≈ 136 µM)	> 100 µg/mL	10.4 µg/mL (≈ 14.2 µM)	COc1cc(OC)c2c(=O)cc(-c3ccc(OCc4cn(-c5ccc(F)c(Cl)c5)nn4)c(OCc4cn(-c5ccc(F)c(Cl)c5)nn4)c3)oc2c1	> 100 µg/mL
50 µg/mL (≈ 96.2 µM)	50 µg/mL (≈ 96.2 µM)	100 µg/mL (≈ 192 µM)	50 µg/mL (≈ 96.2 µM)	> 100 µg/mL	100 µg/mL (≈ 192 µM)	> 100 µg/mL	> 100 µg/mL	> 100 µg/mL	> 100 µg/mL	> 100 µg/mL	> 100 µg/mL	> 100 µg/mL	> 100 µg/mL	12.1 µg/mL (≈ 23.2 µM)	COc1cc(OC)c2c(=O)cc(-c3ccc(OCc4cn(-c5ccccc5Cl)nn4)c(OC)c3)oc2c1	> 100 µg/mL
12.5 µg/mL (≈ 17.8 µM)	6.25 µg/mL (≈ 8.9 µM)	6.25 µg/mL (≈ 8.9 µM)	12.5 µg/mL (≈ 17.8 µM)	6.25 µg/mL (≈ 8.9 µM)	12.5 µg/mL (≈ 17.8 µM)	6.25 µg/mL (≈ 8.9 µM)	6.25 µg/mL (≈ 8.9 µM)	12.5 µg/mL (≈ 17.8 µM)	12.5 µg/mL (≈ 17.8 µM)	6.25 µg/mL (≈ 8.9 µM)	12.5 µg/mL (≈ 17.8 µM)	25 µg/mL (≈ 35.6 µM)	25 µg/mL (≈ 35.6 µM)	8.86 µg/mL (≈ 12.6 µM)	COc1cc(O)c(C(=O)/C=C/c2ccc(OCc3cn(-c4ccc(F)cc4F)nn3)c(OCc3cn(-c4ccc(F)cc4F)nn3)c2)c(OC)c1	> 100 µg/mL
> 100 µg/mL	> 100 µg/mL	> 100 µg/mL	> 100 µg/mL	> 100 µg/mL	> 100 µg/mL	12.5 µg/mL (≈ 23.2 µM)	12.5 µg/mL (≈ 23.2 µM)	12.5 µg/mL (≈ 23.2 µM)	12.5 µg/mL (≈ 23.2 µM)	6.25 µg/mL (≈ 11.6 µM)	12.5 µg/mL (≈ 23.2 µM)	50 µg/mL (≈ 92.9 µM)	50 µg/mL (≈ 92.9 µM)	4.48 µg/mL (≈ 8.33 µM)	COc1cc(OC)c2c(=O)cc(-c3ccc(OCc4cn(-c5ccc(F)c(Cl)c5)nn4)c(OC)c3)oc2c1	> 100 µg/mL
> 100 µg/mL	> 100 µg/mL	> 100 µg/mL	> 100 µg/mL	> 100 µg/mL	> 100 µg/mL	12.5 µg/mL (≈ 17 µM)	12.5 µg/mL (≈ 17 µM)	6.25 µg/mL (≈ 8.52 µM)	12.5 µg/mL (≈ 17 µM)	12.5 µg/mL (≈ 17 µM)	6.25 µg/mL (≈ 8.52 µM)	12.5 µg/mL (≈ 17 µM)	12.5 µg/mL (≈ 17 µM)	14.5 µg/mL (≈ 19.7 µM)	COc1cc(OC)c2c(=O)cc(-c3ccc(OCc4cn(-c5ccc(F)cc5Cl)nn4)c(OCc4cn(-c5ccc(F)cc5Cl)nn4)c3)oc2c1	> 100 µg/mL
100 µg/mL (≈ 185 µM)	> 100 µg/mL	> 100 µg/mL	> 100 µg/mL	> 100 µg/mL	> 100 µg/mL	> 100 µg/mL	> 100 µg/mL	> 100 µg/mL	> 100 µg/mL	> 100 µg/mL	> 100 µg/mL	> 100 µg/mL	> 100 µg/mL	4.92 µg/mL (≈ 9.11 µM)	COc1cc(O)c(C(=O)/C=C/c2ccc(OC)c(OCc3cn(-c4ccc(F)cc4Cl)nn3)c2)c(OC)c1	> 100 µg/mL
> 100 µg/mL	> 100 µg/mL	100 µg/mL (≈ 143 µM)	> 100 µg/mL	> 100 µg/mL	100 µg/mL (≈ 143 µM)	> 100 µg/mL	> 100 µg/mL	> 100 µg/mL	> 100 µg/mL	> 100 µg/mL	> 100 µg/mL	> 100 µg/mL	> 100 µg/mL	12.8 µg/mL (≈ 18.2 µM)	COc1cc(O)c(C(=O)/C=C/c2ccc(OCc3cn(-c4ccc(Cl)cc4)nn3)c(OCc3cn(-c4ccc(Cl)cc4)nn3)c2)c(OC)c1	> 100 µg/mL
> 100 µg/mL	> 100 µg/mL	> 100 µg/mL	> 100 µg/mL	> 100 µg/mL	> 100 µg/mL	12.5 µg/mL (≈ 17.9 µM)	12.5 µg/mL (≈ 17.9 µM)	12.5 µg/mL (≈ 17.9 µM)	12.5 µg/mL (≈ 17.9 µM)	6.25 µg/mL (≈ 8.96 µM)	12.5 µg/mL (≈ 17.9 µM)	12.5 µg/mL (≈ 17.9 µM)	12.5 µg/mL (≈ 17.9 µM)	8.98 µg/mL (≈ 12.9 µM)	COc1cc(OC)c2c(=O)cc(-c3ccc(OCc4cn(-c5ccccc5Cl)nn4)c(OCc4cn(-c5ccccc5Cl)nn4)c3)oc2c1	> 100 µg/mL
12.5 µg/mL (≈ 23.9 µM)	6.25 µg/mL (≈ 12 µM)	6.25 µg/mL (≈ 12 µM)	12.5 µg/mL (≈ 23.9 µM)	6.25 µg/mL (≈ 12 µM)	25 µg/mL (≈ 47.9 µM)	> 100 µg/mL	> 100 µg/mL	> 100 µg/mL	> 100 µg/mL	> 100 µg/mL	> 100 µg/mL	> 100 µg/mL	> 100 µg/mL	6.78 µg/mL (≈ 13 µM)	COc1cc(O)c(C(=O)/C=C/c2ccc(OCc3cn(-c4ccccc4Cl)nn3)c(OC)c2)c(OC)c1	> 100 µg/mL
> 100 µg/mL	100 µg/mL (≈ 136 µM)	> 100 µg/mL	> 100 µg/mL	100 µg/mL (≈ 136 µM)	> 100 µg/mL	> 100 µg/mL	> 100 µg/mL	> 100 µg/mL	> 100 µg/mL	> 100 µg/mL	> 100 µg/mL	> 100 µg/mL	> 100 µg/mL	10.9 µg/mL (≈ 14.8 µM)	COc1cc(O)c(C(=O)/C=C/c2ccc(OCc3cn(-c4ccc(F)c(Cl)c4)nn3)c(OCc3cn(-c4ccc(F)c(Cl)c4)nn3)c2)c(OC)c1	> 100 µg/mL
> 100 µg/mL	100 µg/mL (≈ 192 µM)	> 100 µg/mL	> 100 µg/mL	> 100 µg/mL	> 100 µg/mL	50 µg/mL (≈ 96.2 µM)	12.5 µg/mL (≈ 24 µM)	50 µg/mL (≈ 96.2 µM)	50 µg/mL (≈ 96.2 µM)	12.5 µg/mL (≈ 24 µM)	12.5 µg/mL (≈ 24 µM)	50 µg/mL (≈ 96.2 µM)	50 µg/mL (≈ 96.2 µM)	5.19 µg/mL (≈ 9.98 µM)	COc1cc(OC)c2c(=O)cc(-c3ccc(OCc4cn(-c5ccc(Cl)cc5)nn4)c(OC)c3)oc2c1	> 100 µg/mL
> 100 µg/mL	100 µg/mL (≈ 143 µM)	> 100 µg/mL	> 100 µg/mL	> 100 µg/mL	> 100 µg/mL	50 µg/mL (≈ 71.4 µM)	> 100 µg/mL	> 100 µg/mL	100 µg/mL (≈ 143 µM)	> 100 µg/mL	> 100 µg/mL	> 100 µg/mL	> 100 µg/mL	9.25 µg/mL (≈ 13.2 µM)	COc1cc(OC)c2c(=O)cc(-c3ccc(OCc4cn(-c5ccc(F)cc5F)nn4)c(OCc4cn(-c5ccc(F)cc5F)nn4)c3)oc2c1	> 100 µg/mL
